In ChEMBL document CHEMBL4385618, “Exploring small molecules with pan-genotypic inhibitory activities against hepatitis C virus NS3/4A serine protease” (Bioorg Med Chem Lett, 2019):
Calls of active or inactive are those of the source. The calls are words filed in the database; no cut-off is given here.

Key:
[1] = (§1) Inhibition of recombinant wild type full length His-tagged HCV genotype 1b NS3 (1027 to 1657 residues)/4A (1658 to 1711 residues) protease expressed in Escherichia coli rosetta (DE3) cells using Ac-DE-Dap(QXL520)-EE-Abu-Psi-[COO]AS-C(5-FAMsp)-NH2 as substrate preincubated up to 10 mins followed by substrate addition and measured for 10 mins by fluorescence-based microplate reader analysis; parameters: species or system Hepatitis C virus subtype 1b
In short: (§2)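 IC50 came from the fluorescence-based enzymatic assay by fitting the inhibition curve to the three-parameter Hill equation.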

[2] = Binding affinity to recombinant full length His-tagged HCV genotype 1b NS3 (1027 to 1657 residues)/4A (1658 to 1711 residues) protease expressed in Escherichia coli rosetta (DE3) cells assessed as dissociation constant by SPR analysis; parameters: species or system Hepatitis C virus subtype 1b
[3] = tested on: Hepatitis C virus subtype 2a; assay: Inhibition of recombinant HCV genotype 2a NS3/4A protease using Ac-DE-Dap(QXL520)-EE-Abu-Psi-[COO]AS-C(5-FAMsp)-NH2 as substrate preincubated up to 10 mins followed by substrate addition and measured for 10 mins by fluorescence-based microplate reader analysis; in short: as §2
[4] = tested on: Hepatitis C virus genotype 4; assay: Inhibition of recombinant HCV genotype 4 NS3/4A protease using Ac-DE-Dap(QXL520)-EE-Abu-Psi-[COO]AS-C(5-FAMsp)-NH2 as substrate preincubated up to 10 mins followed by substrate addition and measured for 10 mins by fluorescence-based microplate reader analysis; in short: as §2
[5] = tested on: Hepatitis C virus serine protease, NS3/NS4A (Hepatitis C virus), D2K2A8+A3EZI9 [R155K]; assay: as §1, with “recombinant” for “recombinant wild type”, “NS3/4A” for “NS3”, “1657” for “1657 residues)/4A (1658 to 1711”, “protease R155K (NS3) mutant” for “protease”; conditions: Hepatitis C virus subtype 1b
In short: (§3)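 IC50 values come from a fluorescence-based enzymatic assay, with dose-response curves fitted to a three-parameter Hill equation. The mutants were genotype 1b NS3/4A.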

[6] = tested on: Hepatitis C virus serine protease, NS3/NS4A (Hepatitis C virus), D2K2A8+A3EZI9 [V36M]; assay: as §1, with “recombinant” for “recombinant wild type”, “NS3/4A” for “NS3”, “1657” for “1657 residues)/4A (1658 to 1711”, “protease V36M (NS3) mutant” for “protease”; conditions: Hepatitis C virus subtype 1b; in short: as §3
[7] = tested on: Hepatitis C virus subtype 1a; assay: Inhibition of recombinant HCV genotype 1a NS3/4A protease using Ac-DE-Dap(QXL520)-EE-Abu-Psi-[COO]AS-C(5-FAMsp)-NH2 as substrate preincubated up to 10 mins followed by substrate addition and measured for 10 mins by fluorescence-based microplate reader analysis; in short: as §2
[8] = tested on: Hepatitis C virus serine protease, NS3/NS4A (Hepatitis C virus), D2K2A8+A3EZI9 [A156S]; assay: as §1, with “recombinant” for “recombinant wild type”, “NS3/4A” for “NS3”, “1657” for “1657 residues)/4A (1658 to 1711”, “protease A156S (NS3) mutant” for “protease”; conditions: Hepatitis C virus subtype 1b; in short: as §3
[9] = (§4) Inhibition of recombinant HCV genotype 3a NS3/4A protease using Ac-DE-Dap(QXL520)-EE-Abu-Psi-[COO]AS-C(5-FAMsp)-NH2 as substrate preincubated up to 10 mins followed by substrate addition and measured for 10 mins by fluorescence-based microplate reader analysis; parameters: species or system Hepatitis C virus subtype 3a; in short: as §2
[10] = tested on: Hepatitis C virus subtype 3a; assay: as §4; in short: as §2

IC50 [1] [µM]	Compound	inhibition [3]	inhibition [4]	inhibition [5]	inhibition [7]	IC50 [9] [µM]	further results
10 to 100	Cc1ccc(S(=O)(=O)Nc2ccccc2C(=O)Nc2nc3c(Br)cccc3s2)cc1						Kd [2]: > 200 µM
5 to 10	CSc1cccc(NC(=O)Cc2csc(NS(=O)(=O)c3ccccc3)n2)c1						
2 to 5	Cc1ccc(S(=O)(=O)Nc2ccccc2C(=O)Nc2nc3c(C)cc(C)cc3s2)cc1						
5 to 10	Cc1c(Cl)cccc1NC(=O)Cc1csc(NS(=O)(=O)c2ccccc2)n1						
10 to 100	CSc1cccc2sc(NC(=O)c3ccccc3NS(=O)(=O)c3ccc(C)cc3)nc12						Kd [2]: > 200 µM

The next lines start with the compound.

Compound	IC50 [1] [µM]	inhibition [3]	inhibition [4]	inhibition [5]	inhibition [7]	IC50 [9] [µM]	further results
Cc1ccc(S(=O)(=O)Nc2ccccc2C(=O)Nc2nc3c(ccc4ccccc43)s2)cc1	5 to 10						
Cc1ccc(S(=O)(=O)Nc2ccccc2C(=O)Nc2nc3ccc4ccccc4c3s2)cc1	2 to 5						
Cc1ccc(S(=O)(=O)Nc2ccccc2C(=O)Nc2nc3ccc4sc(C)nc4c3s2)cc1	2 to 5						
Cc1ccc(S(=O)(=O)Nc2ccccc2C(=O)Nc2nc3c(Cl)ccc(Cl)c3s2)cc1	1.6	Active	Active	Active	Active	14 to 33	inhibition [6]: Active; inhibition [8]: Active
Cc1ccc(S(=O)(=O)Nc2ccccc2C(=O)Nc2nc3c(C)ccc(Cl)c3s2)cc1	5 to 10	Active	Active	inactive	Active	14 to 33	
Cc1ccc(S(=O)(=O)Nc2ccccc2C(=O)Nc2nc3c(cc4c5c(cccc53)CC4)s2)cc1	2 to 5	Active	Active	inactive	Active	14 to 33	
Cc1ccc(S(=O)(=O)Nc2ccccc2C(=O)Nc2nc(-c3cc(Cl)ccc3Cl)cs2)cc1	< 2	Active	Active	inactive	Active	14 to 33	
Cc1cc(NC(=O)Cc2csc(NS(=O)(=O)c3ccccc3)n2)ccc1Br							inhibition [10]: inactive
